This is an account of results in publication PMC7703390 (Journal of Pharmaceutical and Biomedical Analysis, 2020).

The target of data set [1] is human serum albumin (HSA) (Homo sapiens, UniProt P02768). Kind of data set: Binding of nucleotides to human serum albumin by native ESI-FT-ICR MS. Summed up: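 Commercial HSA buffer-exchanged five times into 10 mM NH4Ac (pH 6.0) on a 30k membrane filter. Purified HSA (3 μM) mixed with varying nucleotide concentrations in 10 mM NH4Ac and infused at 5 μL∙min−1 in native positive-mode ESI-FT-ICR MS, m/z 1000–5000, 200 scans combined. Free HSA to complex intensity ratios taken from deconvoluted 17+ to 19+ charge states; KD by nonlinear regression.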

Data set [2] is described as follows: Degradation in liver homogenate on ice and at room temperature. The class given is in vitro ADME, mouse. Conditions: both on ice and at room temperature; Fig. 4a.

Chain of human serum albumin (HSA) (P02768 25-609): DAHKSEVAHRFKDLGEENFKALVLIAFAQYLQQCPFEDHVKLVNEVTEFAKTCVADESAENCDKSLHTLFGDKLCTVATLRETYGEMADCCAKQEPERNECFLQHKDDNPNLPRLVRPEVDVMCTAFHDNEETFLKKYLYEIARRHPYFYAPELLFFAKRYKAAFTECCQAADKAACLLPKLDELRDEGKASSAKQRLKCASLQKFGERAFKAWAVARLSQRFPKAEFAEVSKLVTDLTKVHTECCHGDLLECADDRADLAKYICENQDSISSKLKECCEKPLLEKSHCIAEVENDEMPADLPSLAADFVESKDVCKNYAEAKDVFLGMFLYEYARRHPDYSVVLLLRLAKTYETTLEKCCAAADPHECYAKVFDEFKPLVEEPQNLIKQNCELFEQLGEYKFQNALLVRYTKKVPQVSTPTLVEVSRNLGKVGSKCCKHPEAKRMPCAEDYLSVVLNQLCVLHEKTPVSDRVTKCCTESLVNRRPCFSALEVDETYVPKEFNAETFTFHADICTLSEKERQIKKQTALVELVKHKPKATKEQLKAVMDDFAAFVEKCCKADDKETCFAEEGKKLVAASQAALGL

For `O=c1ccn([C@@H]2O[C@H](COP(=O)(O)OP(=O)(O)OP(=O)(O)O)[C@@H](O)[C@H]2O)c(=O)[nH]1` [UTP, uridine triphosphate], binding in data set [1] was put at a Kd of 6.79 ± 0.333 µM.
In data set [1], `Nc1ncnc2c1ncn2[C@@H]1O[C@H](COP(=O)(O)OP(=O)(O)OP(=O)(O)O)[C@@H](O)[C@H]1O` [ATP, Adenosine triphosphate] gave a Kd of 0.471 ± 0.0238 µM.
Consider `CCC(CC)COC(=O)[C@H](C)N[P@](=O)(OC[C@H]1O[C@@](C#N)(c2ccc3c(N)ncnn23)[C@H](O)[C@@H]1O)Oc1ccccc1` [RDV, Remdesivir], for which the “degradation in bio-sample without stabilizer” value in data set [2] is given as “almost completely degraded in 5 min”.

For orientation: Kd means the free concentration of one partner at which half of the binding sites on the other are occupied at equilibrium, for simple one-to-one binding.
